Screens: PubChem BioAssay, several laboratories
Hits are enriched below; roughly 4.3% of the tested compounds scored in any of these assays.
FLuc inhib CS: Photinus pyralis luciferase inhibition counter-screen; 200,000 tested, 1.5% active; inhibition, % at 10 µM; ATPLite firefly luciferase biochemical luminescence, 10 min; P08659; AID 1006;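 active = inhibition above about 50% when tested at 10 µM, limit read from the data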
Target sequence (P08659 whole entry, looked up): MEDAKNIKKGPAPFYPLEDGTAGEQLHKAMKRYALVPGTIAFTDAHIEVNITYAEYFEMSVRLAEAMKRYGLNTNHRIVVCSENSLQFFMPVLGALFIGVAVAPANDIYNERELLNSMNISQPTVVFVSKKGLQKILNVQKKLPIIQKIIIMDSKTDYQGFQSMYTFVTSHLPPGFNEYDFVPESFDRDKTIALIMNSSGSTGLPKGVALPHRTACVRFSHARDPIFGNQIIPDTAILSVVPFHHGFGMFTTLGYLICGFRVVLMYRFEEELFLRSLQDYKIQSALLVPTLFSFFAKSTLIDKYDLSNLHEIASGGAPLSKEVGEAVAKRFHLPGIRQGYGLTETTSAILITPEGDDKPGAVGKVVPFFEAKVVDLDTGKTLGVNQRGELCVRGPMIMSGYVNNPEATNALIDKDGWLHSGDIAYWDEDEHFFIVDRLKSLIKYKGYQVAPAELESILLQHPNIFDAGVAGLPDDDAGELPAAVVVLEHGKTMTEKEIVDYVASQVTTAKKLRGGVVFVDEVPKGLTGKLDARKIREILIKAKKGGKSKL
FLuc stim CS: affects firefly luciferase, flagging false hits in luciferase stimulation screens; P08659; ATPlite luciferase biochemical, luminescence, 10 min; 0 = ATP-free wells, 1 = DMSO control; activation factor at 10 µM; 200,000 tested, under 10 active;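 active = luciferase activation factor, scaled between plate controls, of at least 2 with compound at 10 µM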
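test system = cell-free luciferase reagent | medium = PBS as buffer for the ATP substrate | dosing = test compounds dosed from 2 mM stocks in 100% DMSO | incubation = 10 min at ambient temperature | detection = luminescence measurement of luciferase light output | benchmarks = low control with PBS replacing ATP, high control enzyme plus ATP without compound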
APP 5'UTR act: activates APP 5'UTR luciferase reporter; 190,000 tested, 1% active; AID 1276; activation, % at 2 µM; SH-SY5Y APP 5'UTR luciferase reporter, luminescence; zero percent = DMSO vehicle wells;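 active = activation above a set limit, based on mean plus 3 SD of controls, cut at about 140% in these data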
STAT1 activator: activators of IFN-gamma induced STAT1 signaling; NIH 3T3 STAT1-luciferase reporter, luminescence; 100% = IFN-gamma alone, no compound; 200,000 tested, 2.6% active; AID 932; activation (% of control), % at 5.5 µM;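 active = activation above the screen-wide mean activation plus 3 SD, cut at about 130% in these data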;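 also: raw ratio to IFN-gamma control signal so 100% means no change and 0% no light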
NF-kB neuron act: compounds increasing NF-kB expression in human neuronal cells; fold change at 12.5 µM; NF-kB reporter expression; active compounds read high; 190,000 tested, 1.6% active; AID 1239; in the data active = fold change above about 3.3
sdo1 growth: sdo1-depleted yeast growth rescue; S. cerevisiae sdo1-depleted JHY4D growth rescue, OD600 30 h; active compounds read high; pdr5 snq2 efflux-pump mutant strain; z-score at 10 µM; 140,000 tested, 0.21% active;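 active = z-score above 3 at both the 24 hr and the 30 hr optical density reads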;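 also: z-score against mean and SD of all compound wells on the same plate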
STAT1 activ conf: confirmation of STAT1 signaling activators. AID 1262. NIH 3T3 STAT1-luciferase reporter, IFN-gamma potentiation, luminescence; 100% = IFN-gamma EC80 alone, no compound. activation (% of control), % at 5.7 µM. 1,200 tested, 97% active. shares compounds with STAT1 activator;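 active = activation above a set limit carried over from the earlier primary STAT1 screen, cut at about 140% in these data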;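 also: simple ratio to median IFN-gamma plus DMSO wells so 0% means no light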
NFkB act STAT1ct: counter-screen for STAT1 activators: NF-kappaB activation; shares compounds with STAT1 activator; HEK293T NF-kB luciferase reporter, TNF-alpha stimulated, luminescence; 100% = TNF-alpha with vehicle only; 1,200 tested, 43% active; activation (% of control), % at 5.7 µM; AID 1306;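 active = activation above the mean of solvent-only control wells plus 3 SD, set per campaign, cut at about 130% in these data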;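 also: TNF-alpha given at a submaximal dose yielding about 80% of full reporter signal; values are well signal over median control so 100% means no change and 0% no light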
STAT3 act 2: counter-screen for STAT1 activators: human STAT3 activation; shares compounds with STAT1 activator; U3A cells STAT3-luciferase reporter, IL-6, luminescence; cells lack STAT1; 100 = IL-6 alone, no compound effect; activation (% of control), % at 5.7 µM; AID 1316; 1,200 tested, 46% active;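 active = activation above the solvent-only control well mean plus 3 SD, set per plate batch, cut at about 110% in these data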;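 also: 0% = no luminescence and 100% = median IL-6 plus DMSO wells; higher means more STAT3 reporter activation so hits are non-selective activators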
* marks the source's active call; other numbers are inactive results; / = no result shown.

SMILES | FLuc inhib CS | FLuc stim CS | APP 5'UTR act | STAT1 activator | NF-kB neuron act | sdo1 growth | STAT1 activ conf | NFkB act STAT1ct | STAT3 act 2
S=c1[nH]nc(C2CC2)n1Cc1ccco1 | -6 | 1.1 | -3 | 99 | 1.4 | 0.36 | / | / | /
O=c1oc2ccccc2cc1-c1nnc(NCc2ccco2)s1 | 14 | 0.9 | 147* | 154* | 5.4* | -0.94 | 188* | 139* | 112*
O=[N+]([O-])c1ccccc1/C=C/C=N/Nc1ccc(S(=O)(=O)Nc2ccc(Cl)cc2)cc1[N+](=O)[O-] | -5 | 1 | 10 | 103 | 0.82 | / | / | / | /
COCCN(C(=S)Nc1c(C)cccc1C)C(C)c1cccs1 (configuration not stated) | -3 | 1 | 0 | 94 | 1.2 | / | / | / | /
CCC(=O)Nc1ccc(-c2nnc(-c3ccccc3)o2)cc1 | 16 | 0.8 | 210* | 163* | 1 | -0.11 | 220* | 121 | 113*
S=c1[nH]nc(Cc2cccc3ccccc23)n1-c1ccccc1 | -2 | 1 | -20 | 102 | 1.3 | -0.79 | / | / | /
O=C(c1ccc([N+](=O)[O-])o1)N1CCOCC1 | -2 | 1 | 9 | 103 | 1.1 | / | / | / | /
Nc1c(C(=O)c2ccccc2)oc2ccc(Br)cc12 | 4 | 1 | 124 | 155* | 4* | -1.3 | 188* | 136* | 130*
CC1=NN(C(=O)CCc2ccccc2)C(O)(c2ccncc2)C1 (configuration not stated) | -3 | 1 | -17 | 102 | 1.1 | / | / | / | /
Cc1ccc(COc2ccc(/C=N/O)cc2)cc1 | 33 | 0.7 | 89 | 176* | 6.3* | -1.3 | 203* | 136* | 129*
O=S(=O)(Nc1nc2ccccc2nc1N1CCc2ccccc2C1)c1ccc(Br)cc1 | 46 | 0.5 | 64 | 158* | 1.8 | -0.39 | 181* | 85 | 133*
O=C(Nc1ccc2ccccc2c1)c1onc2c1CCCC2 | 28 | 0.7 | 206* | 154* | 8.1* | -1.2 | 270* | 121 | 98
CC(=O)OCC(=O)Nc1ccc(SC(F)F)cc1 | 27 | 0.7 | 52 | 104 | 1.1 | / | / | / | /
Nc1c(-c2ccccc2)c(CN2CCOCC2)nn1-c1ccccc1 | 0 | 1 | 8 | 92 | 1.1 | 0.95 | / | / | /
COc1ccc2c(=O)c(-c3ccc4c(c3)OCO4)coc2c1 | 66* | 0.3 | 192* | 164* | 4.3* | -0.06 | 217* | 97 | 80
COc1ccc2c(C)nc(Nc3nc(C)c(C)c(=O)[nH]3)nc2c1 | 21 | 0.8 | 2 | 200* | 1.9 | -0.99 | 174* | 128 | 111*
CCOc1ccc(NC(=O)c2cccs2)c([N+](=O)[O-])c1 | 2 | 1 | 58 | 152* | 3 | 0.11 | 189* | 133 | 105
CC(C)NC(=S)NN=C1c2ccccc2-c2ccccc21 | -3 | 1 | 13 | 100 | 0.98 | / | / | / | /
Nc1nn(-c2ccccc2)c(N)c1N=Nc1ccccc1F | 40 | 0.6 | 181* | 219* | 14* | -0.12 | 306* | 125 | 107
O=C(N/N=C/c1cc([N+](=O)[O-])c(N2CCOCC2)cc1N1CCOCC1)c1cccnc1 | -3 | 1 | -12 | 99 | 1.2 | / | / | / | /
CC(=O)NCCn1c(SCC(=O)c2ccc(Cl)cc2)nc2ccccc2c1=O | -3 | 1 | 21 | 98 | 0.92 | -0.34 | / | / | /
